# From PubChem BioAssay
# ABCG2 block = inhibitors of human ABCG2 transporter, ABCB1 counter-screen | actives 0.1% (n = 190,000) | IgMXP3 cells, JC-1 efflux, flow cytometry | inhibition, % at 6.6 µM | Q9UNQ0;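 active means inhibition above 80%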;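 further: 0% = DMSO and 100% = nicardipine control wells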
#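 Assay system – ABCG2 IgMXP3 and barcoded ABCB1 CCRF-Adr cell mix · Input – 3 million cells/mL in well · Reagent – JC-1 fluorescent substrate · Compound – single test compound dose, 6.6 µM final · Timing – 10 min exposure at 25 °C with rotation, no wash · Detection – flow cytometry of retained JC-1 fluorescence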
# L major viab = reduces viability of Leishmania major promastigotes; resazurin fluorescence viability; inhibition, % at 10 µM; actives 9% (n = 200,000);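 further: promastigotes grown with compound for 44 hours at 28 °C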
# PKD1 inh = PKD1 (human) kinase inhibition. Q15139. inhibition, % (test concentration not listed). AID 797. actives 0.056% (n = 200,000). PKD1 kinase fluorescence polarization assay
# GSH bead fluor = GSH bead compound fluorescence profile | GSH beads flow cytometry, compound fluorescence 488/530 nm; active compounds read high | fluorescence (KMESF) at 10 µM | actives 0.25% (n = 190,000) | AID 1776; in the data active means fluorescence above about 89;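 further: glutathione beads carrying GST-tagged Bcl family fusion proteins plus one bare bead set; values are compound well signal with DMSO vehicle wells as background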
# Avidin bead fluor = compound fluoresces at 488/530 nm on avidin beads; compound fluorescence 488/530 nm, flow cytometry; active compounds read high; fluorescence (KMESF) at 10 µM; actives 0.38% (n = 220,000); in the data active means fluorescence above about 47
# ABCB1 inh = human ABCB1 inhibition, ABCG2 as counter-screen. CCRF-Adr cells, JC-1 efflux, flow cytometry. inhibition, % at 6.6 µM. actives 0.067% (n = 190,000). AID 1326; in the data active means inhibition above about 40%;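 further: 0% = vehicle and 100% = reference inhibitor; higher value means more JC-1 retained so stronger ABCB1 efflux block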
# Active calls of the source: *; / = not tested or not shown. The entries come from a sample that favours hits as a whole. Unless noted, no stated cut-off is given here; in the data, active means inhibition above about 50%; inactive means the rest.
SMILES,ABCG2 block,L major viab,PKD1 inh,GSH bead fluor,Avidin bead fluor,ABCB1 inh
Cc1ccc(C(=O)N/C(=C\c2ccc(-c3ccc(Br)cc3)o2)C(=O)NCCCN(C)C)cc1,1,100*,-2,11,10,0
CCN(Cc1ccccc1)C(=O)COC(=O)c1cc(=O)[nH]c2ccccc12,8,3,-3,19,6,0
Cc1ccccc1CC1(CO)CCCN(Cc2ccc(C#CC(C)(C)O)cc2)C1 (stereo not given),3,85*,-6,15,12,1
COc1ccc(S(=O)(=O)N2CCCCC2)cc1NC(=O)c1ccc2c(c1)OCO2,28,78*,-4,10,9,1
O=C(NCc1ccco1)c1nc2nc(-c3cccs3)cc(C(F)(F)F)n2n1,10,4,-33,13,9,1
CCOc1ccc(S(=O)(=O)Nc2cccc(C)c2)c2cccnc12,2,-5,-1,21,10,1
Cc1ccc2[nH]c(=O)c(CN(CCCN(C)C)C(=S)NCCc3ccccc3)cc2c1,2,76*,1,16,9,1
CC(=O)Nc1ccc(C(=O)OC2CCCCC2=O)cc1 (stereo not given),1,9,-7,280*,6,0
CC(C)COC(=O)N(C)c1ccc(C(O)(C(F)(F)F)C(F)(F)F)cc1,2,100*,-7,32,2,0
CC(C)NCCCCOc1ccc(Br)cc1Cl,2,99*,-2,24,10,0
Cc1ccc(-n2c(-c3ccc(Cl)cc3)c[n+]3c2CCC3)cc1,/,/,/,/,8,/
COc1ccc(C(NC(C)=O)c2ccc3cccnc3c2O)c(OC)c1 (stereo not given),10,/,/,13,7,1
Nc1cc(-c2ccc(Br)cc2)nn1S(=O)(=O)c1cccc2nsnc12,-2,14,-1,18,7,-2
CSC1=NC(C)(C)C=C(/C=C/c2ccc(Cl)cc2Cl)N1,-1,72*,-6,7,17,-1
CC(=O)CSc1ncnc2sc3c(c12)CCCC3,2,1,-3,15,11,1
C=CCN1C(=O)S/C(=C/c2ccsc2)C1=O,3,16,-1,108*,4,1
C=CCn1c(SCC(=O)NC(=O)NCc2ccco2)nc2sc(CC)cc2c1=O,5,0,-10,267*,5,2
COCc1cc(S(=O)c2ccc(Cl)cc2)nc(C)n1 (stereo not given),7,99*,-2,20,7,1
Cc1ccc(-c2cc(C(=O)N/N=C/c3c(C)nn(-c4ccccc4)c3C)n[nH]2)s1,-3,58*,-11,3,3,0
Cc1conc1NC(c1cccs1)c1ccc2cccnc2c1O (stereo not given),-2,99*,0,15,30,-1
CCS(=O)(=O)N1Cc2ccccc2CC1C(=O)Nc1nc2c(C)cccc2s1 (stereo not given),6,55*,-3,11,13,1
N#CC1C(C#N)N2CCCN2C1c1ccc(Cl)cc1 (stereo not given),0,-7,-2,18,/,0
S=C(NC1CCCCC1)NC1CC2CCC(C1)N2Cc1ccccc1 (stereo not given),0,90*,0,10,10,0
CS(=O)(=O)N1CCN(c2ccc([N+](=O)[O-])c(NCc3ccccc3)c2)CC1,3,7,0,9,24,1
CCN(CC)S(=O)(=O)c1ccc(-n2c(=O)c(C(C)C)c(C)n2C)cc1,2,-9,-7,23,11,1
SMILES,ABCG2 block,L major viab,PKD1 inh,GSH bead fluor,Avidin bead fluor,ABCB1 inh
Cc1ccc(-n2c(SCC(=O)N/N=C/c3c(C)nn(-c4ccccc4)c3C)nc3ccccc3c2=O)cc1,34,12,-10,11,9,18
COc1ccc(CN(C(=O)c2nsc(Cl)c2Cl)C(C(=O)NC2CCCCC2)c2ccc(OC)cc2)cc1 (stereo not given),6,45,13,15,9,7
CCN1CCN(Cc2c(O)ccc3c2O/C(=C\C=C\c2ccccc2)C3=O)CC1,1,96*,-3,11,17,1
O=C(Nc1ccccc1)C1=C(O)CC(c2ccc(Cl)cc2)N2CCN=C12 (stereo not given),37,92*,-2,10,7,6
Cc1ccc(C(=O)N2C(CC(=O)Nc3ccc(Cl)cc3)C(=O)NC3CCCCC32)cc1 (stereo not given),6,-5,6,23,9,1
O=C(NCc1ccncc1)c1ccc(Cl)c(S(=O)(=O)N2CCCCC2)c1,11,2,5,21,9,3
Cc1cc(/C=C(\C#N)C(=O)NCc2ccco2)c(C)n1-c1cccnc1,/,/,/,/,7,/
C=CCn1c(SCc2ccc(C(=O)OC)cc2)nnc1-c1sc(N)nc1C,7,-2,-2,25,4,2
O=C(O)c1cccc(Nc2nc(C(F)(F)F)nc3ccccc23)c1,0,1,0,20,5,-1
O=C(Nc1ncccn1)c1ccc([N+](=O)[O-])o1,0,-2,-4,57,23,0
c1ccc(CN2CCN(c3nc(NCc4ccco4)c4ccccc4n3)CC2)cc1,1,100*,3,4,5,1
C/C(=N\NC(=O)C1CC1)c1ccccc1O,33,-2,-1,16,11,0
CCc1nnc(NC(=O)CSc2nnc(CCc3nc4ccccc4[nH]3)n2C)s1,0,-6,9,286*,7,0
CCOC(=O)c1nc(Nc2ccc(Nc3ccccc3)cc2)c2ccccc2n1,-2,40,4,14,6,-1
O=S(Cc1ccc(Br)cc1)Cc1nnc(SCc2c(Cl)cccc2Cl)n1-c1ccccc1 (stereo not given),-4,96*,-1,33,8,2
Cc1cccnc1CN1CCN(Cc2nc(C(c3ccccc3)c3ccccc3)no2)CC1,-3,21,0,15,1,0
Cc1cccc(OCCSCc2nc3ccccc3[nH]2)c1,5,6,0,23,13,1
Cc1ccc(NC(=S)N(CCCN(C)C)Cc2cc3cc4c(cc3[nH]c2=O)OCO4)cc1,0,3,-1,8,9,0
COc1ccc(C(=O)CSc2nnc(Cn3nnc4ccccc43)n2C)cc1,1,-2,-2,22,15,0
FC(F)(Cl)c1nnc2ccc(Cl)nn12,4,0,3,12,7,1
Cc1cccc(C(=O)NCC(=O)OCC(=O)N2CCc3ccccc32)c1,11,-1,3,10,13,1
C=CCNc1nc(NCc2ccccc2)c(C#N)c2c1CN(C)CC2,3,31,-4,11,36,1
CCN(CC)S(=O)(=O)c1ccc(N2CCOCC2)c(NC(=O)Cc2ccccc2)c1,11,4,11,13,15,5
Cc1ccccc1N/C=C/C(=C(C#N)C#N)N(C)C,10,-2,-8,23,13,1
CC(=O)c1ccc(NC(=S)NC(C)CCc2ccccc2)cc1 (stereo not given),9,8,0,21,6,1
Cc1ccc(C)c(NC(=O)CSc2nnc3n2CCCCC3)c1,1,-5,2,15,7,0
